Bioassay records as filed in PubChem BioAssay.
Casp6 inh: blocks human caspase-6 cleavage activity; inhibition, % at 12.5 µM; AID 686996; 350,000 tested, 0.53% active; purified caspase-6, Z-VEID-R110 cleavage fluorescence;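 active = mean inhibition across replicates at least about 35%, with every replicate also reaching that limit, limit read from the data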;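 note: 0% = median of neutral control wells and 100% = no fluorescence left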
Target sequence (P55212 24-179 limits assumed): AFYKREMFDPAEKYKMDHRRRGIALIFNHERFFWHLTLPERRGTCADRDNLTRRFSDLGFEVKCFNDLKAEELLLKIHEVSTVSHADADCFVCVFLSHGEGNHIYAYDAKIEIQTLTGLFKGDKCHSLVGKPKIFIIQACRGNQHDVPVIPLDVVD
Target sequence (P55212 194-293 limits assumed): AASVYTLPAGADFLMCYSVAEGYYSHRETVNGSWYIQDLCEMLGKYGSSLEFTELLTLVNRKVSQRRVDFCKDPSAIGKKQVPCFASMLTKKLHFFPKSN
LEDGF integ inh: blocks HIV-1 LEDGF/p75-dependent DNA integration. inhibition, % at 3.7 µM. 370,000 tested, 0.64% active. TR-FRET IN-LEDGF/p75 DNA integration, Eu/Cy5. AID 743269;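 active = inhibition above the screen-wide mean plus 3 SD, cut at about 13% in these data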;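 note: signal is the Cy5 over europium emission ratio at 671 and 618 nm; 0% = plate median of compound wells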
ARFGAP1 inhibitor: rat ARFGAP1 inhibition; Q62848; Arfgap1-stimulated ARF1 GTP hydrolysis, GDP FP detection; inhibition, % at 16.5 µM; 360,000 tested, 0.26% active;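 active = inhibition above a per-plate limit, mean inhibition of low control wells plus 3 SD, cut at about 25% in these data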;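 note: 0% = DMSO wells with enzyme and 100% = wells lacking Arfgap1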
Target sequence (Q62848 1-136 limits assumed): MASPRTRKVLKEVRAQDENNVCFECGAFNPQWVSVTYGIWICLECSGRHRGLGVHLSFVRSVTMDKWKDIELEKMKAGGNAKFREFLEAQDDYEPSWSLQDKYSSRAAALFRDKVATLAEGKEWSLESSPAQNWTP
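Material: rat Arfgap1 GAP domain (His6, aa 1-136), purified enzyme. Also added: human ARF1(Δ1-17)-GTP substrate. Compound dosing: 16.5 µM single point, 1.26% DMSO. Timing: enzyme reaction 120 min at 25 °C after 20 min preincubation. Signal: GDP detection by fluorescence polarization. Read-out basis: percent inhibition of GAP-stimulated GDP formation, scaled between DMSO and no-Arfgap1 medians.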
TDP2 absorb: TDP2 (human) inhibition, absorbance primary screen; O95551; recombinant TDP2, T5PNP hydrolysis, p-nitrophenol absorbance 415 nm; inhibition, % at 12.8 µM; 370,000 tested, 0.34% active; AID 720702;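 active = inhibition above the mean of all tested compounds plus 3 SD, set per campaign, cut at about 25% in these data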;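 note: 0% = DMSO with enzyme and 100% = buffer with substrate but no TDP2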
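Read-out basis: percent inhibition. System: recombinant human TDP2. Buffer or medium: Mg2+-containing Tris-HCl buffer, pH 7.5. Repeats: single replicate. Timing: reaction 2 h, 37 °C. Benchmarks: high control without enzyme, low control DMSO plus TDP2. Probe or stimulus: 5 mM T5PNP. Doses: 12.8 µM only. Measured by: epi absorbance of p-nitrophenol freed from T5PNP by hydrolysis.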
ASAP1 inh: blocks human ASAP1-stimulated Arf1 GTP hydrolysis. AID 624377. Q9ULH1. GDP FP detection. 360,000 tested, 0.19% active. inhibition, % at 16.5 µM;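 note: 0% = vehicle with enzyme and substrate and 100% = no enzyme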
TDP2 inh conf: confirmation of human TDP2 inhibitors. shares compounds with TDP2 absorb. recombinant human TDP2, absorbance read-out. inhibition, % at 12.8 µM. 1,100 tested, 22% active. AID 743263;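 note: 0% = vehicle with enzyme and 100% = no enzyme buffer only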
The depositor's hits bear a star. Compounds with a hit are over-represented: about 1.3% of the library has one in this group of screens. Cut-off read from the data, not from the text of the source, unless noted: active = inhibition above about 25%; inactive = the rest.

CC(=O)Nc1ccc(NCN2C(=O)C3C4CCC(C4)C3C2=O)cc1 (stereo unspecified) was read as LEDGF integ inh 11.6, ARFGAP1 inhibitor 1.0, TDP2 absorb 31.7*, ASAP1 inh 4.1 and TDP2 inh conf 8.0.
Screening CO/N=C/c1ccc(Oc2ccc([N+](=O)[O-])cc2[N+](=O)[O-])c(OC)c1 returned LEDGF integ inh -1.6, ARFGAP1 inhibitor -3.7, TDP2 absorb -0.3 and ASAP1 inh -0.2.
Screening CCN(C(=O)COC(=O)c1[nH]c(=O)[nH]c(=O)c1N)c1ccccc1 returned Casp6 inh 9.2, LEDGF integ inh -3.4, ARFGAP1 inhibitor -6.1, TDP2 absorb 30.3*, ASAP1 inh -11.9 and TDP2 inh conf 0.0.
C=CCn1c(=S)[nH]c2sccc2c1=O was read as Casp6 inh 9.8, LEDGF integ inh -1.0, ARFGAP1 inhibitor -4.9, TDP2 absorb 60.5*, ASAP1 inh 0.8 and TDP2 inh conf 1.5.
`CC(C)(C)NC(=O)C(=O)NC(=O)c1c(F)cccc1Cl` gave Casp6 inh -0.4, LEDGF integ inh 0.4, ARFGAP1 inhibitor 1.7, TDP2 absorb 43.4*, ASAP1 inh 1.8 and TDP2 inh conf -5.3.
Cc1ccc(NC2=C(NCCO)C(=O)c3ccccc3C2=O)cc1 was read as LEDGF integ inh 9.3, ARFGAP1 inhibitor 9.3, TDP2 absorb 43.5*, ASAP1 inh 8.7 and TDP2 inh conf 39.5*.
Screening COC(=O)c1c(Cl)c2n3ccccc3c(C)c(-c3ccccc3)c-2c1C(=O)OC returned Casp6 inh 19.0, LEDGF integ inh 4.1, ARFGAP1 inhibitor -13.9, TDP2 absorb 32.0*, ASAP1 inh -1.5 and TDP2 inh conf 2.8.
O=C1COc2ccc(S(=O)(=O)CCC(=O)N3CCN(c4ccccc4)CC3)cc2N1 was read as Casp6 inh 1.5, LEDGF integ inh 3.0, ARFGAP1 inhibitor -2.9, TDP2 absorb 2.8 and ASAP1 inh 15.5.
Cc1ccc2oc(=O)c3cnn(CC(=O)NC4CCN(Cc5ccccc5)CC4)c3c2c1 was read as Casp6 inh -1.4, LEDGF integ inh 1.4, ARFGAP1 inhibitor 16.0, TDP2 absorb -1.3 and ASAP1 inh 0.7.
For CCOCCCNC(=O)Cn1cc2c(n1)-c1c(oc(C(=O)N3CCCC3)c1C)CC2 the results were Casp6 inh 8.4, LEDGF integ inh 1.8, ARFGAP1 inhibitor -6.6, TDP2 absorb 37.7*, ASAP1 inh 2.0 and TDP2 inh conf -6.7.
COc1cccc(S(=O)(=O)NCc2ccc(C(=O)NCc3ccco3)cc2)c1 was read as LEDGF integ inh -2.4, ARFGAP1 inhibitor 7.5, TDP2 absorb 2.5 and ASAP1 inh -7.0.
`O=C1C(=O)N(c2nccs2)C(c2ccccc2F)/C1=C(\O)c1ccc2c(c1)OCCO2` (stereo unspecified) gave Casp6 inh 5.5, LEDGF integ inh 4.0, ARFGAP1 inhibitor -1.0, TDP2 absorb 26.4*, ASAP1 inh -9.9 and TDP2 inh conf -0.8.
`COc1ccccc1NC(=O)c1cc(S(=O)(=O)N2CCOCC2)ccc1Cl` gave LEDGF integ inh 0.2, ARFGAP1 inhibitor 0.5, TDP2 absorb 3.1 and ASAP1 inh -5.9.
Screening C[C@@H]1CCCCO[C@@H](CN(C)Cc2ccc(C(F)(F)F)cc2)[C@@H](C)CN([C@@H](C)CO)C(=O)c2cc(NC(=O)NC3CCCCC3)ccc2O1 returned Casp6 inh 1.4.
For CCn1cc(C(=O)Nc2ncccc2O)c(=O)c2cc(F)c(N3CCN(C(=O)c4ccco4)CC3)cc21 the results were Casp6 inh 3.3, LEDGF integ inh 1.7, ARFGAP1 inhibitor 4.2, TDP2 absorb 27.6*, ASAP1 inh 4.9 and TDP2 inh conf -2.0.
Cc1ccccc1CN1CCCCC(NC(=O)c2ccc(F)cc2)C1=O (stereo unspecified) was read as LEDGF integ inh -0.7 and TDP2 absorb 7.5.
`NC(=O)C1CCN(C2=C(NS(=O)(=O)c3ccc(Br)cc3)C(=O)c3ccccc3C2=O)CC1` gave Casp6 inh 8.2, LEDGF integ inh 7.4, ARFGAP1 inhibitor 3.9, TDP2 absorb 38.4*, ASAP1 inh 7.4 and TDP2 inh conf 9.0.
Screening CCn1cc(C(=O)NC(C)C)c(=O)c2cc(F)c(N3CCN(C(=O)c4ccco4)CC3)cc21 returned Casp6 inh 6.4, LEDGF integ inh 1.8, ARFGAP1 inhibitor 19.2, TDP2 absorb 10.9 and ASAP1 inh 9.8.
For O=[N+]([O-])c1ccc(S(=O)(=O)NCC2COc3ccccc3O2)cc1 (stereo unspecified) the results were Casp6 inh 9.0, LEDGF integ inh 7.4, ARFGAP1 inhibitor -5.8, TDP2 absorb 24.7*, ASAP1 inh 6.8 and TDP2 inh conf -0.7.
Screening COC(=O)C1CCCN(C(=O)C2CCN(S(=O)(=O)c3cccc4cccnc34)CC2)C1 (stereo unspecified) returned LEDGF integ inh -2.8 and TDP2 absorb -0.6.
CC(=O)c1cc(OC(=O)N2CCOCC2)ccc1OC(=O)N1CCOCC1 was read as LEDGF integ inh 1.0, ARFGAP1 inhibitor 4.3, TDP2 absorb 74.5*, ASAP1 inh -7.8 and TDP2 inh conf -15.9.
`CCOC(=O)C1CCN(C2=C(NS(=O)(=O)c3ccc(Br)cc3)C(=O)c3ccccc3C2=O)CC1` gave Casp6 inh 8.6, LEDGF integ inh 3.1, ARFGAP1 inhibitor 1.2, TDP2 absorb 29.6*, ASAP1 inh -4.4 and TDP2 inh conf 11.5.
For CCCN(C)C[C@H]1OCCCC[C@@H](C)Oc2ccc(NS(=O)(=O)c3ccc(F)cc3)cc2C(=O)N([C@@H](C)CO)C[C@@H]1C the results were Casp6 inh 0.4.
For CC(=O)NC(Cc1ccc(F)cc1)C(=O)NC1CCN(C(=O)Nc2ccc(F)cc2)CC1 (stereo unspecified) the results were Casp6 inh -3.1, LEDGF integ inh -0.1, ARFGAP1 inhibitor 16.9, TDP2 absorb 25.2*, ASAP1 inh 2.5 and TDP2 inh conf 2.1.
`CCN(CC(=O)Nc1ccccc1OC)C(=O)C1CCCC1` gave Casp6 inh 2.1, LEDGF integ inh 0.9, ARFGAP1 inhibitor 11.0, TDP2 absorb 9.0 and ASAP1 inh 2.3.
`C[C@H](CCC(=O)O)[C@H]1CC[C@H]2[C@@H]3CC[C@@H]4C[C@H](O)CC[C@]4(C)[C@H]3C[C@H](O)[C@]12C` gave Casp6 inh 6.3, LEDGF integ inh -2.9, ARFGAP1 inhibitor 4.1, TDP2 absorb -1.7 and ASAP1 inh 15.9.
For COc1nc(Oc2ccc(/C=N/O)cc2)nc(N(C)C)n1 the results were Casp6 inh -1.6, LEDGF integ inh -2.9, ARFGAP1 inhibitor -0.8, TDP2 absorb 4.3 and ASAP1 inh -1.7.
`NS(=O)(=O)c1ccc(N/N=C/c2ccccc2C(=O)O)c([N+](=O)[O-])c1` gave Casp6 inh 1.0, LEDGF integ inh 0.0, ARFGAP1 inhibitor 16.6, TDP2 absorb 10.4 and ASAP1 inh 1.7.
